Experiments:
vps34 = vps34 (Homo sapiens, UniProt Q8NEB9); test: vps34 lipid kinase membrane capture assay; assay type: biochemical; conditions: for potency for vps34 compared with compound 1: relative to compound 1, Fig. 2A; for inhibition of vps34: concentrations up to 20 µM, MnCl2
Summary of the method: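 Recombinant vps34 (10nM) was preincubated 15 min with test compound diluted in 10% DMSO/kinase buffer. Cold ATP plus γ32P-ATP (final 10µM ATP, 2.5uCi) was added and the reaction ran 1 hour. Final buffer: 50mM HEPES pH 7.5, 0.1% CHAPS, 2mM MnCl2, 1mM EGTA, 2mM DTT, 100µM PI, 500ng/µL BSA, 2% DMSO. Product was spotted on nitrocellulose and washed in 1M NaCl/1% phosphoric acid.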

PI3Kγ = PI3Kγ (Homo sapiens, UniProt P48736); test: PI3Kγ lipid kinase membrane capture assay; assay type: biochemical; conditions: for potency for PI3Kγ compared with compound 1: relative to compound 1, Fig. 2A; for fold selective over PI3Kγ: PI4KIIIβ versus PI3Kγ
Chain of PI3Kγ (P48736 whole entry): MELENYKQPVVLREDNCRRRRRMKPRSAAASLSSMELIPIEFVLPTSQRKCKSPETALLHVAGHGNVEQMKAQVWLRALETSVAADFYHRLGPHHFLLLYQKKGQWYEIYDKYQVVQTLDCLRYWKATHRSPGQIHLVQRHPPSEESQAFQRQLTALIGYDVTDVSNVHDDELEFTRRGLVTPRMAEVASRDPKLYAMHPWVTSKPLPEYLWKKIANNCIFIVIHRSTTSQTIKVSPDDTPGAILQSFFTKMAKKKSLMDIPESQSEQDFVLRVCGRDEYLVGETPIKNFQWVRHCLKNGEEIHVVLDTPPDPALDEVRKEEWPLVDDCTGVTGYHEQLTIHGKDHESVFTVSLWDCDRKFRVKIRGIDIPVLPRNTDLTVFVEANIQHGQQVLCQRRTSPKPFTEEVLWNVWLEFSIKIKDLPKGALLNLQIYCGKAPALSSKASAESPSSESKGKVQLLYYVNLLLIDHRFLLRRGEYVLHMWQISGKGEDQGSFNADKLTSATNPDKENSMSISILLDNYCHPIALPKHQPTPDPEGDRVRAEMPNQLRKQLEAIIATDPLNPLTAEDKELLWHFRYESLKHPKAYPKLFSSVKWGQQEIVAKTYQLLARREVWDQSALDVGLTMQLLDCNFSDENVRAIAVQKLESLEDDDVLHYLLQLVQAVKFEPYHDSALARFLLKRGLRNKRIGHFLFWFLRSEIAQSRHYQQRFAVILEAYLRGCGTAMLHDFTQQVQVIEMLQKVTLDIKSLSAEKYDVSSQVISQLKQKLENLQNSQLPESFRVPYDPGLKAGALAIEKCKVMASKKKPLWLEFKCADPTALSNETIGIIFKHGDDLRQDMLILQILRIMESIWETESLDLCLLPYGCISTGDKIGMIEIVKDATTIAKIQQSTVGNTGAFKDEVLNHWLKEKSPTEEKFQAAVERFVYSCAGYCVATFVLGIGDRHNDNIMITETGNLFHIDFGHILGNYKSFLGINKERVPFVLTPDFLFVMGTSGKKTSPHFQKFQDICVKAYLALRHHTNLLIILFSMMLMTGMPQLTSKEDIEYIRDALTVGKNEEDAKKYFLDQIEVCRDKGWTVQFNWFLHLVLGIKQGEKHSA
Summary of the method: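 Radiometric membrane-capture assay. For PI3Kγ, 5nM enzyme was preincubated 15 min with test compound, then cold ATP plus γ32P-ATP was added for 15 min. PI3Kγ final conditions: 50mM HEPES pH 7.5, 100mM NaCl, 0.03% CHAPS, 10mM MgCl2, 80µM PIP2, 10µM ATP, 1uCi. PI4KIIIβ ran 30 min with 2.5nM enzyme, 100µM PI, Bis-Tris Propane pH 7.5, Triton X-100, 10µM ATP, 1uCi. Both used 2% DMSO final.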

PI3Kδ = PI3Kδ (Homo sapiens, UniProt O00329); test: PI3Kδ lipid kinase membrane capture assay; assay type: biochemical; conditions: for potency for PI3Kδ compared with compound 1: relative to compound 1, Fig. 2A; for fold selective over PI3Kδ: PI4KIIIβ versus PI3Kδ
Chain of PI3Kδ (O00329 whole entry): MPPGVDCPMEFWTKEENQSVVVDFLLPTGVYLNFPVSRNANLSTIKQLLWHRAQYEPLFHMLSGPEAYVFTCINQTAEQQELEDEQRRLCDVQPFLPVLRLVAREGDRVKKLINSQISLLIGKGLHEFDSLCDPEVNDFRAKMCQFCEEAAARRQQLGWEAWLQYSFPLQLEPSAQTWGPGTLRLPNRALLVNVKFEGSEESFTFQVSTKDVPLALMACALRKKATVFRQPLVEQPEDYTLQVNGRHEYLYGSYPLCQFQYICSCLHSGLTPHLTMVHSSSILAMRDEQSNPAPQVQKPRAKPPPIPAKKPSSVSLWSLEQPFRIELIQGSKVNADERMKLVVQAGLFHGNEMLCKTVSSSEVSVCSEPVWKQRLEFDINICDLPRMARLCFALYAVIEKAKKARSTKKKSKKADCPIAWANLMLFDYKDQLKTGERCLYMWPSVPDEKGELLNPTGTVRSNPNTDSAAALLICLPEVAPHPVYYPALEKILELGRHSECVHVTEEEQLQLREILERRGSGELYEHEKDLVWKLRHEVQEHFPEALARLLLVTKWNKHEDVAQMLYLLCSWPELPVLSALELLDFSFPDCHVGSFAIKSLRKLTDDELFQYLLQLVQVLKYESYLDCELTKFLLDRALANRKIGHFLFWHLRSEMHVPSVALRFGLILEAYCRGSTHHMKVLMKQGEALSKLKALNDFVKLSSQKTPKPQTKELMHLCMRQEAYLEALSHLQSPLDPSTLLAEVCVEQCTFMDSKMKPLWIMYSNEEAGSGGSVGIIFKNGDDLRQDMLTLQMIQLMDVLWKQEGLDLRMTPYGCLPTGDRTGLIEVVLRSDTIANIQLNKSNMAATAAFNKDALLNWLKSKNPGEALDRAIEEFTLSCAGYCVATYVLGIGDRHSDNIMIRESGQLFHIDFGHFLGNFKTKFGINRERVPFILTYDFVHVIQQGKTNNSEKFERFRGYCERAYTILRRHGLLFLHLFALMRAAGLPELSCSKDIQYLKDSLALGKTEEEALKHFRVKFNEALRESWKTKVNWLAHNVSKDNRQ
Chain of PI3Kδ (P27986 whole entry partner): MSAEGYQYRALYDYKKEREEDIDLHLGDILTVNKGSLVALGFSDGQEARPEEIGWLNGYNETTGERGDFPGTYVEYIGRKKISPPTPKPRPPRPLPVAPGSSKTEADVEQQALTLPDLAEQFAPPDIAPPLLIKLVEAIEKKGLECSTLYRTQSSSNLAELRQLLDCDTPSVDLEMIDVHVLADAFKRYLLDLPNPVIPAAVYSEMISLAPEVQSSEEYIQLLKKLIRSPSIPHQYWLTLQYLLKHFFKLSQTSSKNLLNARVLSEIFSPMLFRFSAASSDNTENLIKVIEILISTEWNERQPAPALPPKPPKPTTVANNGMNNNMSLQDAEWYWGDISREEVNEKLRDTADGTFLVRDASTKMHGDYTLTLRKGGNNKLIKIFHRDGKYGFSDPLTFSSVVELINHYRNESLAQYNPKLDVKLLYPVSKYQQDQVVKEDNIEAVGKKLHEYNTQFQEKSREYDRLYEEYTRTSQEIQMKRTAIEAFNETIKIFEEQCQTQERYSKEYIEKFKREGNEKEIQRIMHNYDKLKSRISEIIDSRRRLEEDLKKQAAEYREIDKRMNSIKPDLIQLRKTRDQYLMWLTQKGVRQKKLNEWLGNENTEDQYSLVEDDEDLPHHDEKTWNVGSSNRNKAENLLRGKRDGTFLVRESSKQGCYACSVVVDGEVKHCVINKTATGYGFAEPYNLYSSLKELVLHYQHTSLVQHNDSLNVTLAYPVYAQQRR

PI4KIIIβ = PI4KIIIβ (Homo sapiens, UniProt Q9UBF8); test: PI4KIIIβ lipid kinase membrane capture assay; assay type: biochemical; conditions: for potency for PI4KIIIβ compared with compound 1: relative to compound 1, Fig. 2A
Chain of PI4KIIIβ (Q9UBF8 whole entry): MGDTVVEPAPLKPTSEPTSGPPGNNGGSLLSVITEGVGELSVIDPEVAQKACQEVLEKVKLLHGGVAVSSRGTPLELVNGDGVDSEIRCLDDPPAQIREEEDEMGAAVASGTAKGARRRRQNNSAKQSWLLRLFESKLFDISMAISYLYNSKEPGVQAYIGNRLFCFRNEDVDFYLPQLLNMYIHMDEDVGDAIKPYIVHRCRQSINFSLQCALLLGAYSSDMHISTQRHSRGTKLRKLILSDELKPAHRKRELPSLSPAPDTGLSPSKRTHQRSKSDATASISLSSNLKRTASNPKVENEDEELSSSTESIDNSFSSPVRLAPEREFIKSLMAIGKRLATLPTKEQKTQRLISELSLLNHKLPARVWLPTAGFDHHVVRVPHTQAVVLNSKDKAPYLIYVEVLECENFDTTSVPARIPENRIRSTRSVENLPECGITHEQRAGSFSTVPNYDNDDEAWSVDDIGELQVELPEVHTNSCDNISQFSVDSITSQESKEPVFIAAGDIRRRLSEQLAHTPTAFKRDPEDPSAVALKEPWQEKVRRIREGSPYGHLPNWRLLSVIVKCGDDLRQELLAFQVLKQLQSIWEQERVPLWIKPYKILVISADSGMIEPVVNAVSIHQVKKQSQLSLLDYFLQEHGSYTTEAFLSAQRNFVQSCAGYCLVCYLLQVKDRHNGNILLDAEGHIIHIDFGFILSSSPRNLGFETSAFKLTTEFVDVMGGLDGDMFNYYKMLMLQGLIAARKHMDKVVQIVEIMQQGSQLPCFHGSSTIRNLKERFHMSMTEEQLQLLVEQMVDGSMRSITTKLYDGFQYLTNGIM
Summary of the method: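 Recombinant PI4KIIIβ with a phosphoinositide substrate and γ32P-ATP in a membrane-capture format. Test compound diluted into 10% DMSO and kinase assay buffer. After the reaction, a 4 µL aliquot was spotted on 0.2 µm nitrocellulose, dried 5 min under a heat lamp, then washed once for 30 s and 6×5 min in 1M NaCl/1% phosphoric acid.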

[1] = test system: HCVcc genotype 2a reporter virus J6/JFH1-GLuc in Huh 7.5 cells; test: HCV2a antiviral assay; assay type: cell-based, Hepatitis C virus; conditions: Huh 7.5 cells stably infected with J6/JFH1-GLuc, three days incubation

Chain of vps34 (Q8NEB9 whole entry): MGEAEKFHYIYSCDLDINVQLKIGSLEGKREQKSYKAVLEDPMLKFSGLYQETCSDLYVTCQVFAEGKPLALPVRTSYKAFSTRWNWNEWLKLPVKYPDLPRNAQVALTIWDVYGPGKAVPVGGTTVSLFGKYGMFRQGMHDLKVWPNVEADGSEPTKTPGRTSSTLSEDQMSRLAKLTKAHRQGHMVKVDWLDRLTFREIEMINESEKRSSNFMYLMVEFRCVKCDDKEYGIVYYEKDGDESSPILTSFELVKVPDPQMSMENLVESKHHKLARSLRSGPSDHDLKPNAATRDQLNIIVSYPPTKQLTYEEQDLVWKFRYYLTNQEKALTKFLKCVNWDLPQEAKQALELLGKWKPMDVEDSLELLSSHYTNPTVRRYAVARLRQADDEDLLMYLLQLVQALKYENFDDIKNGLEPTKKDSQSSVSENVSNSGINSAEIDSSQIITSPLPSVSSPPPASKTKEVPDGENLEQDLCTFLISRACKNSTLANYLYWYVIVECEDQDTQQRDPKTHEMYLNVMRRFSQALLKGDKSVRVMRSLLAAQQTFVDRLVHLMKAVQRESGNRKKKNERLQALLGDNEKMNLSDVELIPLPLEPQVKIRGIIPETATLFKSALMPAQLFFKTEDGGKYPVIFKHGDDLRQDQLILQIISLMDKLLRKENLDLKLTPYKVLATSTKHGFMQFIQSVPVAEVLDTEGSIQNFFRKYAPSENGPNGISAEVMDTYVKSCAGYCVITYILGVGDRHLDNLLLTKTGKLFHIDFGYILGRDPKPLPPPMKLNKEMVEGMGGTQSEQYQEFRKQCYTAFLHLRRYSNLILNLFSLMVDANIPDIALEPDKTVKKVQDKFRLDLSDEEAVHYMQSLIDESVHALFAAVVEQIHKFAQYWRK

| SMILES | potency for PI4KIIIβ compared with compound 1 (PI4KIIIβ) | fold selective over PI3Kγ (PI3Kγ) [fold] | fold selective over PI3Kδ (PI3Kδ) [fold] | further results |
| --- | --- | --- | --- | --- |
| CC(=O)Nc1nc(C)c(-c2ccc(Br)c(S(=O)(=O)NCCO)c2)s1 [compound 2] | slight increase in potency | – | – | potency for vps34 compared with compound 1 (vps34): slight increase in potency; potency for PI3Kγ compared with compound 1 (PI3Kγ): slight decrease in potency; potency for PI3Kδ compared with compound 1 (PI3Kδ): slight increase in potency |
| COc1ccc(-c2sc(NC(C)=O)nc2C)cc1S(=O)(=O)NCCO [compound 3] | increase in potency | > 40 | > 40 | – |
| CC(=O)Nc1nc(C)c(-c2ccc(Cl)c(S(=O)(=O)Nc3ccc(F)cc3)c2)s1 [compound 7] | minimal differences in both potency and specificity | – | – | – |
| COc1ccc(-c2sc(NC(=O)C3CCCC3)nc2C)cc1S(=O)(=O)Nc1ccc(O)cc1 [compound 9] | – | > 140 | > 20 | inhibition of vps34 (vps34): no inhibition; anti-viral activity against Hepatitis C Virus and toxicity [1]: best combination of anti-viral efficacy, and lowest toxicity |
| COc1ccc(-c2sc(NC(=O)C(C)(C)C)nc2C)cc1S(=O)(=O)Nc1ccc(O)cc1 [compound 10] | – | > 1000 | > 200 | inhibition of vps34 (vps34): no inhibition; anti-viral activity against Hepatitis C Virus and toxicity [1]: best combination of anti-viral efficacy, and lowest toxicity; fold selective for PI4KIIIβ across all enzymes tested (PI4KIIIβ; panel of nine related lipid kinases): > 200 fold |

Second part, led by results:

| potency for PI4KIIIβ compared with compound 1 (PI4KIIIβ) | fold selective over PI3Kγ (PI3Kγ) [fold] | SMILES | fold selective over PI3Kδ (PI3Kδ) [fold] | further results |
| --- | --- | --- | --- | --- |
| – | > 600 | Cc1nc(NC(=O)C(C)(C)C)sc1-c1ccc(Cl)c(S(=O)(=O)NCCO)c1 [compound 4] | – | – |
| – | > 90 | Cc1nc(NC(=O)C2CCCC2)sc1-c1ccc(Cl)c(S(=O)(=O)NCCO)c1 [compound 5] | – | – |
| large increase in potency | – | CC(=O)Nc1nc(C)c(-c2ccc(Cl)c(S(=O)(=O)Nc3ccc(O)cc3)c2)s1 [compound 6] | – | potency for vps34 compared with compound 1 (vps34): large increase in potency; potency for PI3Kγ compared with compound 1 (PI3Kγ): large increase in potency; potency for PI3Kδ compared with compound 1 (PI3Kδ): large increase in potency |
